In ChEMBL document CHEMBL1122411 (J Med Chem, 1983):
pIC50, pKi: −log10 of the molar value.

Key:
[1] = molecular target: T1, Dihydrofolate reductase (Mus musculus) (UniProt P00375); experiment: Binding affinity to Dihydrofolate reductase of L1210 cell line using [H]MTX as radioligand; format: cell-based
T1 sequence (whole entry): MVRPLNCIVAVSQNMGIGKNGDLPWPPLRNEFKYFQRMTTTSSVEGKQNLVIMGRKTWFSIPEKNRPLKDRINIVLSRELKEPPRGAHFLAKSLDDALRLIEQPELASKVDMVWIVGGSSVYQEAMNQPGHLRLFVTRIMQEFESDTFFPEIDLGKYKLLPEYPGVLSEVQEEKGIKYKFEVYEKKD
Summary of the method: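 Competitive [³H]MTX binding to dihydrofolate reductase from L1210 leukemia. Ascites cells from tumor-bearing mice were washed and lysed before use. The assay ran at 37 °C in 0.1 M potassium phosphate, pH 6.8. ID₅₀ was read as inhibition of radioligand binding, with MTX included in each experiment.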

[2] = Tested for substrate activity of compound for Carboxypeptidase G1; parameters: species or system Mus musculus
Summary of the method: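 Cleavage by carboxypeptidase G₁ was followed as the A320 change on release of the pteroate. Conditions were 37 °C in 0.05 M potassium phosphate, pH 6.7, with 100 μM ZnSO₄. Enzyme was diluted in 1% BSA to give ΔA320 of 0.02–0.2/min. Km and Vmax came from Lineweaver-Burk plots. Ki came from competitive runs varying analogue against fixed MTX, or vice versa.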

Mus musculus [3] = experiment: Toxicity in mice after 14-22 days at a dose of 8 mg/kg/day; value is 14/8.5; format: functional
Mus musculus [4] = experiment: Weight change on day 7 in L1210 Lymphoid Leukemia in mice at a dose of 20 mg/kg/day (qdx5); format: functional; conditions: in the assay text read “q2dx5” for “qdx5”
Summary of the method: (§1)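 Male B6D2F₁J mice (20–25 g) bearing ip L1210 ascites (10⁵ cells, day 0) were used, 5 per group. Drug was given ip in water at pH 7.5–8.0 from day 1 on q2d×5, qd×9 or b.i.d.×10 schedules. Animals were weighed after 7 days and percent weight change recorded.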

Mus musculus [5] = experiment: Toxicity in mice after 13-18 days at a dose of 20 mg/kg/day; value is 13/9; format: functional
Mus musculus [6] = experiment: Toxicity in mice after 10-24 days at a dose of 20 mg/kg/day; value is 18/9; format: functional
[7] = molecular target: T1, Dihydrofolate reductase (Mus musculus)
Mus musculus [8] = experiment: Weight change on day 7 in L1210 Lymphoid Leukemia in mice at a dose of 4 mg/kg/day (1dx9); format: functional; summary of the method: as §1
[9] = molecular target: Dihydrofolate reductase (Lactobacillus casei) (UniProt P00381); conditions: Lacticaseibacillus casei
Sequence of Dihydrofolate reductase (Lactobacillus casei) (P00381 whole entry): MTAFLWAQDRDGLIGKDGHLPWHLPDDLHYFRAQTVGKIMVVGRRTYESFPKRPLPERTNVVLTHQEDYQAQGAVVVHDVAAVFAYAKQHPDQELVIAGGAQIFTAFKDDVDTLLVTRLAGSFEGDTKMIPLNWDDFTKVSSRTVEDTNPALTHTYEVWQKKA

Mus musculus [10] = species: Mus musculus; experiment: Percentage increase in life span after 14-22 days; format: functional
Summary of the method: (§2)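 Male B6D2F1J mice (20–25 g), randomized after i.p. inoculation with 10^5 L1210 ascitic leukemia cells on day 0. Drug in water, pH 7.5–8.0, given i.p. on a q2d×5, qd×9 (from day 1) or b.i.d.×10 schedule; 5 mice per group. %ILS = [(T/C) − 1]100 from median survival days of treated versus control mice. Range is survival days.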

Mus musculus [11] = species: Mus musculus; experiment: Percentage increase in life span after 12-20 days; format: functional; summary of the method: as §2
Mus musculus [12] = experiment: Weight change on day 7 in L1210 Lymphoid Leukemia in mice at a dose of 8 mg/kg/day (1dx9); format: functional
Summary of the method: (§3)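 Male B6D2F1J mice (20–25 g) were inoculated i.p. with 10⁵ L1210 ascites cells on day 0 and randomized into groups of 5. Drug in water at pH 7.5–8.0 was given i.p. daily for 9 days (qd×9) from day 1. Animals were weighed after 7 days, and the % body-weight change was recorded under a standard NCI protocol.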

Mus musculus [13] = experiment: Weight change on day 7 in L1210 Lymphoid Leukemia in mice at a dose of 20 mg/kg/day (qdx9); format: functional; summary of the method: as §1
Mus musculus [14] = experiment: Toxicity in mice after 10-23 days at a dose of 40 mg/kg/day; value is 21/9; format: functional
L1210 = experiment: Cytotoxicity against L1210 cells; format: functional; conditions: Mus musculus, read-out: ID50 (the source's name)
Mus musculus [15] = experiment: Toxicity in mice after 11-16 days at a dose of 2 mg/kg/day; value is 12/8.5; format: functional
Mus musculus [16] = species: Mus musculus; experiment: Percentage increase in life span after 10-22 days; format: functional; summary of the method: as §2
Mus musculus [17] = experiment: Toxicity in mice after 10-22 days at a dose of 40 mg/kg/day; value is 15/9; format: functional
Mus musculus [18] = species: Mus musculus; experiment: Percentage increase in life span after 10-23 days; format: functional; summary of the method: as §2
Mus musculus [19] = experiment: Toxicity in mice after 12-20 days at a dose of 4 mg/kg/day; value is 13/8.5; format: functional
Mus musculus [20] = species: Mus musculus; experiment: Percentage increase in life span after 10-24 days; format: functional; summary of the method: as §2
[21] = tested on: Carboxypeptidase G1 (Pseudomonas); experiment: Tested for substrate activity of compound for Carboxypeptidase G1
Mus musculus [22] = experiment: Weight change on day 7 in L1210 Lymphoid Leukemia in mice at a dose of 40 mg/kg/day (qdx9); format: functional; summary of the method: as §3
Mus musculus [23] = experiment: Weight change on day 7 in L1210 Lymphoid Leukemia in mice at a dose of 2 mg/kg/day (1dx9); format: functional; summary of the method: as §1
[24] = molecular target: Dihydrofolate reductase (Lactobacillus casei) (UniProt P00381); conditions: Lacticaseibacillus casei; remark: listed apart in the source
Mus musculus [25] = species: Mus musculus; experiment: Percentage increase in life span after 11-16 days; format: functional; summary of the method: as §2
[26] = molecular target: T1, Dihydrofolate reductase (Mus musculus); experiment: Binding affinity to Dihydrofolate reductase of L1210/R71 using spectrophotometric assay
Summary of the method: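 The enzyme was isolated from MTX-resistant L1210/R71 cultured cells and purified on MTX-agarose. The assay measured ΔA340 at 22 °C in 0.1 M Tris, pH 7.0, with 62 nM enzyme. Enzyme was preincubated 2 min with inhibitor and NADPH, and dihydrofolate was then added to start the reaction. ID₅₀ determined.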

Mus musculus [27] = species: Mus musculus; experiment: Percentage increase in life span after 13-18 days; format: functional; summary of the method: as §2

For `CN(Cc1cnc2nc(N)nc(N)c2n1)c1ccc(C(=O)NC(CCCCC(=O)O)C(=O)O)cc1` (centres undefined), the ID50 [1] was 2.8 nM, the pKi [2] was 4.66 and the T/C (Mus musculus [3]) was 14. The Weight change (Mus musculus [4]) was 6%, the T/C (Mus musculus [5]) was 13 and the T/C (Mus musculus [6]) was 18. The ID50 [7] was 6.9 nM, the Weight change (Mus musculus [8]) was 4% and the ID50 [9] was 6.3 nM. The ILS (Mus musculus [10]) was 65%, the ILS (Mus musculus [11]) was 52% and the Weight change (Mus musculus [12]) was 4%. For the same molecule, the Weight change (Mus musculus [13]) was -2%, the T/C (Mus musculus [14]) was 21 and the pIC50 (L1210) was 8.00. For the same molecule, the T/C (Mus musculus [15]) was 12, the ILS (Mus musculus [16]) was 67% and the T/C (Mus musculus [17]) was 15. It also gave an ILS (Mus musculus [18]) of 133%, a T/C (Mus musculus [19]) of 13 and an ILS (Mus musculus [20]) of 100%. For the same molecule, the Km [21] was 481 µM, the Vmax [21] was 0.44 min⁻¹ and the Weight change (Mus musculus [22]) was -4%. For the same molecule, the Weight change (Mus musculus [23]) was 10%, the ID50 [24] was 18 nM and the ILS (Mus musculus [25]) was 41%. The ID50 [26] was 39 nM and the ILS (Mus musculus [27]) was 44%.
